Assay results as given in ChEMBL document CHEMBL4257459, “Synergistic antifungal effect of cyclized chalcone derivatives and fluconazole against Candida albicans” (2017).
Values after ≈ are worked out from the molar mass of the structure shown.

How the values were obtained:
[1] = test system: Candida albicans; assay: Antifungal activity against fluconazole susceptible Candida albicans 004B1 by CLSI protocol based broth microdilution method; format: functional
Summary of the method: (§1)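 Clinical isolates and control strain subcultured at least twice on TSA, 37 °C, 48 h. MICs by CLSI M27-A3 broth microdilution; compounds dissolved in DMSO to 2000 μg mL–1 stock. Fluconazole positive control, culture, media and DMSO vehicle controls in each run. Duplicate experiments; MIC in μg mL–1.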

[2] = test system: Candida albicans; assay: Inhibition of ABC efflux pumps in fluconazole resistant Candida albicans A171 assessed as reduction in energy-dependent rhodamine 6G efflux in presence of 0.1 M glucose after 25 mins by fluorescence assay relative to control
Summary of the method: (§2)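 Cells grown in TSB at 37 °C for 8 h, washed, resuspended in glucose-free PBS at 1 × 10^8 cells. De-energized 45 min with 5 mM deoxyglucose plus 5 mM dinitrophenol. […] Washed, sampled 5–25 min, then 0.1 M glucose added. Absorbance 527 nm, R6G from standard curve.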

[3] = test system: Candida albicans; assay: Antifungal activity against fluconazole resistant Candida albicans A171 in presence of fluconazole by CLSI protocol based broth microdilution method; format: functional
Summary of the method: (§3)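 Checkerboard-style combination with fluconazole at a 1 : 1 ratio, over concentrations 2–4 fold below each agent's MIC alone, by CLSI broth microdilution. Fractional inhibitory concentration index calculated and interpreted as synergy (<0.5), additive (0.5–1), indifferent or antagonistic.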

[4] = test system: Candida albicans; assay: Inhibition of ergosterol biosynthesis in fluconazole resistant Candida albicans A171 at 0.5 to 1 times MIC relative to control; format: functional
Summary of the method: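 Total sterols quantified by alcoholic KOH extraction in cells grown in 50 ml TSB with compounds at MIC and ½ MIC; untreated and 8 μg mL–1 fluconazole controls. Spectral scan; ergosterol content from A281.5 and A230 absorbances, dilution factor and pellet weight, correcting for 24(28) DHE.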

[5] = test system: Candida albicans; assay: Inhibition of ABC efflux pumps in fluconazole susceptible Candida albicans 0072gr assessed as reduction in energy-dependent rhodamine 6G efflux in presence of 0.1 M glucose after 25 mins […] relative to control
[6] = test system: Candida albicans; assay: Inhibition of ABC efflux pumps in fluconazole susceptible Candida albicans 003gr assessed as reduction in energy-dependent rhodamine 6G efflux in presence of 0.1 M glucose after 25 mins […] relative to control
[7] = test system: Candida albicans; assay: Down regulation of ERG11 gene expression in fluconazole susceptible Candida albicans ATCC 90028 at MIC after 2 hrs by qRT PCR analysis relative to control; format: functional
Summary of the method: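 Cells exposed to compound at MIC for 2 h; total RNA isolated, cDNA synthesised, ERG11 measured by real-time qPCR with ACT1 as endogenous control. Triplicate independent experiments; mean ± standard deviation.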

[8] = test system: Candida albicans; assay: Antifungal activity against fluconazole susceptible Candida albicans 003gr by CLSI protocol based broth microdilution method; format: functional; summary of the method: as §1
[9] = test system: Candida albicans; assay: Antifungal activity against Candida albicans ATCC 90028 by CLSI protocol based broth microdilution method; format: functional; summary of the method: as §1
[10] = test system: Candida albicans; assay: Antifungal activity against fluconazole susceptible Candida albicans 004gr in presence of fluconazole by CLSI protocol based broth microdilution method; format: functional
[11] = test system: Candida albicans; assay: Antifungal activity against fluconazole resistant Candida albicans 167-1 in presence of fluconazole by CLSI protocol based broth microdilution method; format: functional; summary of the method: as §3
[12] = test system: Candida albicans; assay: Antifungal activity against fluconazole susceptible Candida albicans 0072gr by CLSI protocol based broth microdilution method; format: functional; summary of the method: as §1
[13] = test system: Candida albicans; assay: Antifungal activity against fluconazole resistant Candida albicans 167-2 in presence of fluconazole by CLSI protocol based broth microdilution method; format: functional; summary of the method: as §3
[14] = test system: Candida albicans; assay: Inhibition of ABC efflux pumps in fluconazole resistant Candida albicans 167-1 assessed as reduction in energy-dependent rhodamine 6G efflux in presence of 0.1 M glucose after 25 mins […] relative to control
[15] = test system: Candida albicans; assay: Antifungal activity against fluconazole susceptible Candida albicans 0072gr in presence of fluconazole by CLSI protocol based broth microdilution method; format: functional
[16] = test system: Candida albicans; assay: Antifungal activity against fluconazole susceptible Candida albicans 0079gr in presence of fluconazole by CLSI protocol based broth microdilution method; format: functional
[17] = test system: Candida albicans; assay: Inhibition of ABC efflux pumps in fluconazole resistant Candida albicans 167-2 assessed as reduction in energy-dependent rhodamine 6G efflux in presence of 0.1 M glucose after 25 mins […] relative to control
[18] = test system: Candida albicans; assay: Inhibition of ergosterol biosynthesis in fluconazole susceptible Candida albicans ATCC 90028 at 0.5 to 1 times MIC relative to control; format: functional
Summary of the method: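 ATCC90028 grown in 50 ml TSB with MIC and ½ MIC of compound; untreated and 8 μg mL–1 fluconazole controls. Sterols extracted by alcoholic KOH method and spectrophotometrically scanned; ergosterol % calculated from A281.5 and A230 (E values 290 and 518) with dilution factor, per pellet weight.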

[19] = test system: Candida albicans; assay: Antifungal activity against fluconazole susceptible Candida albicans 002B1 by CLSI protocol based broth microdilution method; format: functional; summary of the method: as §1
[20] = test system: Candida albicans; assay: Antifungal activity against fluconazole resistant Candida albicans 167-1 by CLSI protocol based broth microdilution method; format: functional
Summary of the method: (§4)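 Broth microdilution per CLSI M27-A3 against clinical C. albicans isolates. Strains sub-cultured at least twice on Tryptone Soya Agar, 37 °C, 48 h. Compounds dissolved in DMSO at 2000 μg mL–1 stock. Fluconazole positive control, plus culture, media and vehicle controls. Run in duplicate; MIC in μg mL–1.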

[21] = test system: Candida albicans; assay: Antifungal activity against fluconazole susceptible Candida albicans 0079gr by CLSI protocol based broth microdilution method; format: functional; summary of the method: as §1
[22] = test system: Candida albicans; assay: Inhibition of ABC efflux pumps in fluconazole susceptible Candida albicans 004gr assessed as reduction in energy-dependent rhodamine 6G efflux in presence of 0.1 M glucose after 25 mins by fluorescence assay relative to control; summary of the method: as §2
[23] = test system: Candida albicans; assay: Antifungal activity against fluconazole resistant Candida albicans A171 by CLSI protocol based broth microdilution method; format: functional; summary of the method: as §4
[24] = test system: Candida albicans; assay: Antifungal activity against fluconazole susceptible Candida albicans 002B1 in presence of fluconazole by CLSI protocol based broth microdilution method; format: functional
[25] = test system: Candida albicans; assay: Inhibition of ABC efflux pumps in fluconazole susceptible Candida albicans 004B1 assessed as reduction in energy-dependent rhodamine 6G efflux in presence of 0.1 M glucose after 25 mins by fluorescence assay relative to control; summary of the method: as §2
[26] = test system: Candida albicans; assay: Antifungal activity against fluconazole resistant Candida albicans 167-2 by CLSI protocol based broth microdilution method; format: functional; summary of the method: as §4
[27] = test system: Candida albicans; assay: Antifungal activity against Candida albicans ATCC 90028 in presence of fluconazole by CLSI protocol based broth microdilution method; format: functional
[28] = test system: Candida albicans; assay: Antifungal activity against fluconazole susceptible Candida albicans 003gr in presence of fluconazole by CLSI protocol based broth microdilution method; format: functional
[29] = test system: Candida albicans; assay: Inhibition of ABC efflux pumps in fluconazole susceptible Candida albicans 002B1 assessed as reduction in energy-dependent rhodamine 6G efflux in presence of 0.1 M glucose after 25 mins […] relative to control
[30] = test system: Candida albicans; assay: Antifungal activity against fluconazole susceptible Candida albicans 004gr by CLSI protocol based broth microdilution method; format: functional; summary of the method: as §1
[31] = test system: Candida albicans; assay: Down regulation of ERG11 gene expression in fluconazole resistant Candida albicans A171 at MIC after 2 hrs by qRT PCR analysis relative to control; format: functional
Summary of the method: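 Cells exposed 2 h to test agents at MIC. Total RNA isolated, cDNA synthesized, qPCR for ERG11 with ACT1 as endogenous control. Triplicate independent experiments, reported as mean ± standard deviation.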

[32] = test system: Candida albicans; assay: Inhibition of ABC efflux pumps in fluconazole susceptible Candida albicans 0079gr assessed as reduction in energy-dependent rhodamine 6G efflux in presence of 0.1 M glucose after 25 mins by fluorescence assay relative to control; summary of the method: as §2
[33] = test system: Candida albicans; assay: Antifungal activity against fluconazole susceptible Candida albicans 004B1 in presence of fluconazole by CLSI protocol based broth microdilution method; format: functional

SMILES | MIC [1] | inhibition [2] | fractional inhibitory concentration index (FICI) [3] | inhibition (INH) [4] | inhibition [5] | inhibition [6] | fold change (FC) [7] | MIC [8] | MIC [9] | fractional inhibitory concentration index (FICI) [10] | fractional inhibitory concentration index (FICI) [11] | MIC [12] | fractional inhibitory concentration index (FICI) [13] | inhibition [14] | fractional inhibitory concentration index (FICI) [15] | fractional inhibitory concentration index (FICI) [16] | inhibition [17] | inhibition (INH) [18] | MIC [19] | MIC [20] | further results
O=C1NC(c2ccccc2)=CC(c2ccc(C3C=C(c4ccccc4)NC(=O)N3)cc2)N1 (stereo unspecified) | 0.25 to 2 µg/mL (≈ 0.592 to 4.73 µM) | < 20% | 0.031 - 0.25 | 49 - 94% | < 20% | < 20% | 1.5 - 13 | 0.25 to 2 µg/mL (≈ 0.592 to 4.73 µM) | 0.25 to 2 µg/mL (≈ 0.592 to 4.73 µM) | 0.13 - 0.38 | 0.031 - 0.25 | 0.25 to 2 µg/mL (≈ 0.592 to 4.73 µM) | 0.031 | < 20% | 0.13 - 0.38 | 0.13 - 0.38 | < 20% | 66 - 99% | 0.25 to 2 µg/mL (≈ 0.592 to 4.73 µM) | 4 to 8 µg/mL (≈ 9.47 to 18.9 µM) | MIC [21]: 0.25 to 2 µg/mL (≈ 0.592 to 4.73 µM); inhibition [22]: < 20%; MIC [23]: 4 to 8 µg/mL (≈ 9.47 to 18.9 µM); fractional inhibitory concentration index (FICI) [24]: 0.13 - 0.38; inhibition [25]: < 20%; MIC [26]: 4 to 8 µg/mL (≈ 9.47 to 18.9 µM); fractional inhibitory concentration index (FICI) [27]: 0.13 - 0.38; fractional inhibitory concentration index (FICI) [28]: 0.13 - 0.38; inhibition [29]: < 20%; MIC [30]: 0.25 to 2 µg/mL (≈ 0.592 to 4.73 µM); fold change (FC) [31]: 1.25 - 10; inhibition [32]: < 20%; fractional inhibitory concentration index (FICI) [33]: 0.13 - 0.38
O=C(/C=C/c1ccc(/C=C/C(=O)c2ccccc2)cc1)c1ccccc1 | 2 to 16 µg/mL (≈ 5.91 to 47.3 µM) | < 20% | 0.266 - 0.27 | 49 - 94% | < 20% | < 20% | 1.5 - 13 | 2 to 16 µg/mL (≈ 5.91 to 47.3 µM) | 2 to 16 µg/mL (≈ 5.91 to 47.3 µM) | 0.31 - 1.5 | 0.266 - 0.27 | 2 to 16 µg/mL (≈ 5.91 to 47.3 µM) | 0.266 - 0.27 | < 20% | 0.31 - 1.5 | 0.31 - 1.5 | < 20% | 66 - 99% | 2 to 16 µg/mL (≈ 5.91 to 47.3 µM) | 16 to 31 µg/mL (≈ 47.3 to 91.6 µM) | MIC [21]: 2 to 16 µg/mL (≈ 5.91 to 47.3 µM); inhibition [22]: < 20%; MIC [23]: 16 to 31 µg/mL (≈ 47.3 to 91.6 µM); fractional inhibitory concentration index (FICI) [24]: 0.31 - 1.5; inhibition [25]: < 20%; MIC [26]: 16 to 31 µg/mL (≈ 47.3 to 91.6 µM); fractional inhibitory concentration index (FICI) [27]: 0.31 - 1.5; fractional inhibitory concentration index (FICI) [28]: 0.31 - 1.5; inhibition [29]: < 20%; MIC [30]: 2 to 16 µg/mL (≈ 5.91 to 47.3 µM); fold change (FC) [31]: 1.25 - 10; inhibition [32]: < 20%; fractional inhibitory concentration index (FICI) [33]: 0.31 - 1.5
